Measurements from ChEMBL document CHEMBL3808334, “Synthesis and in vitro evaluation of novel triazine analogues as anticancer agents and their interaction studies with bovine serum albumin” (Eur J Med Chem, 2016).

Experiments:
Type in all cases: functional
A549 [1] = test: Growth inhibition of human A549/ATCC cells incubated for 48 hrs by sulforhodamine B assay; conditions: A549, 48 h
How it was run: (§1)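 Five-dose assay: five concentrations from 10-fold or ½-log serial dilutions. Cells are plated at 5,000–40,000 per well according to doubling time, grown 24 h, then exposed 48 h at 37 °C, 5% CO₂. Fixed with cold 50% TCA (final addition) for 60 min at 4 °C and stained with 0.4% SRB in 1% acetic acid. Bound dye is solubilized in 10 mM Tris base and read at 515 nm. GI₅₀ is where [(Ti−Tz)/(C−Tz)]×100 = 50, with a time-zero plate as Tz.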

EKVX = test: Growth inhibition of human EKVX cells incubated for 48 hrs by sulforhodamine B assay
How it was run: (§2)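 Cells seeded at 5,000–40,000/well according to doubling time and preincubated 24 h at 37 °C, 5% CO2. Time-zero plates were TCA-fixed. DMSO concentrate was diluted in medium with 50 µg/ml gentamicin to give five concentrations (10-fold or ½ log steps), then exposed 48 h. Cells were TCA-fixed, stained with 0.4% SRB and read at 515 nm. Percent growth was taken against time-zero and control; GI50, TGI and LC50 derived.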

NCI-H23 = test: Growth inhibition of human NCI-H23 cells incubated for 48 hrs by sulforhodamine B assay; conditions: NCI-H23, 48 h
How it was run: (§3)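 Cells were plated at 5,000–40,000 per well according to doubling time and preincubated 24 h at 37 °C in 5% CO2; time-zero plates were then TCA-fixed. Five concentrations (10-fold or ½-log dilutions, DMSO stock) were incubated 48 h. Cells were TCA-fixed, stained with 0.4% SRB and read at 515 nm. GI50 was taken where [(Ti−Tz)/(C−Tz)]×100 = 50.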

SN12C [2] = test: Growth inhibition of human SN12C cells incubated for 48 hrs by sulforhodamine B assay; how it was run: as §3
NCI/ADR-RES [3] = test: Growth inhibition of human NCI/ADR-RES cells assessed as cell growth at 10^-5 M incubated for 48 hrs by sulforhodamine B assay; conditions: read-out: Activity
SN12C [4] = test: Growth inhibition of human SN12C cells assessed as cell growth at 10^-8 M incubated for 48 hrs by sulforhodamine B assay; conditions: read-out: Activity
MCF7 = test: Growth inhibition of human MCF7 cells assessed as cell growth at 10^-8 M incubated for 48 hrs by sulforhodamine B assay; conditions: MCF7, 48 h, read-out: Activity
[5] = Growth inhibition of human RXF393 cells assessed as cell growth at 10^-5 M incubated for 48 hrs by sulforhodamine B assay; conditions: RXF 393, 48 h, read-out: Activity
[6] = Growth inhibition of human Hs 578T cells assessed as cell growth at 10^-5 M incubated for 48 hrs by sulforhodamine B assay; conditions: read-out: Activity
[7] = Growth inhibition of human HL-60(TB) cells assessed as cell growth at 10^-4 M incubated for 48 hrs by sulforhodamine B assay; conditions: HL-60, 48 h, read-out: Activity
How it was run: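 Cells plated at 5,000–40,000/well according to doubling time and preincubated 24 h at 37 °C, 5% CO₂, with time-zero plates TCA-fixed. Drugs were kept as DMSO concentrates at 400× the top concentration and diluted in medium with 50 µg/ml gentamicin. Five 10-fold or ½-log dilutions were run for 48 h, followed by SRB staining and A515. Percent growth = (Ti−Tz)/(C−Tz)×100, or (Ti−Tz)/Tz×100 when Ti<Tz.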

A549 [8] = test: Growth inhibition of human A549/ATCC cells assessed as cell growth at 10^-4 M incubated for 48 hrs by sulforhodamine B assay; conditions: A549, 48 h, read-out: Activity
[9] = Growth inhibition of human SNB75 cells assessed as cell growth at 10^-7 M incubated for 48 hrs by sulforhodamine B assay; conditions: SNB-75, 48 h, read-out: Activity
M14 = test: Growth inhibition of human M14 cells assessed as cell growth at 10^-7 M incubated for 48 hrs by sulforhodamine B assay; conditions: M14, 48 h, read-out: Activity
NCI/ADR-RES [10] = test: Growth inhibition of human NCI/ADR-RES cells assessed as cell growth at 10^-4 M incubated for 48 hrs by sulforhodamine B assay; conditions: read-out: Activity
Malme-3M = test: Growth inhibition of human MALME-3M cells assessed as cell growth at 10 uM incubated for 48 hrs by sulforhodamine B assay; conditions: read-out: Activity
MDA-MB-435 = test: Growth inhibition of human MDA-MB-435 cells assessed as cell growth at 10 uM incubated for 48 hrs by sulforhodamine B assay; conditions: MDA-MB-435, 48 h, read-out: Activity
[11] = Growth inhibition of human BT549 cells assessed as cell growth at 10^-7 M incubated for 48 hrs by sulforhodamine B assay; conditions: BT-549, 48 h, read-out: Activity; how it was run: as §1
SR = test: Growth inhibition of human SR cells assessed as cell growth at 10^-6 M incubated for 48 hrs by sulforhodamine B assay; conditions: read-out: Activity
[12] = Growth inhibition of human LOXIMVI cells assessed as cell growth at 10^-6 M incubated for 48 hrs by sulforhodamine B assay; conditions: LOX IMVI, read-out: Activity
[13] = Growth inhibition of human HOP62 cells assessed as cell growth at 10^-5 M incubated for 48 hrs by sulforhodamine B assay; conditions: HOP-62, 48 h, read-out: Activity
NCI-H460 = test: Growth inhibition of human NCI-H460 cells assessed as cell growth at 10^-5 M incubated for 48 hrs by sulforhodamine B assay; conditions: NCI-H460, 48 h, read-out: Activity
[14] = Growth inhibition of human COLO205 cells assessed as cell growth at 10^-5 M incubated for 48 hrs by sulforhodamine B assay; conditions: COLO 205, 48 h, read-out: Activity; how it was run: as §2
KM12 = test: Growth inhibition of human KM12 cells assessed as cell growth at 10^-5 M incubated for 48 hrs by sulforhodamine B assay; conditions: KM12, 48 h, read-out: Activity
[15] = Growth inhibition of human SNB19 cells assessed as cell growth at 10^-5 M incubated for 48 hrs by sulforhodamine B assay; conditions: SNB-19, 48 h, read-out: Activity
[16] = Growth inhibition of human non-small cell lung cancer cells incubated for 48 hrs by sulforhodamine B assay; conditions: Cancer cell lines; for CC50: read-out: LC50 (the source's name)
[17] = read-out: LC50 (the source's name)
[18] = read-out: pLC50 (the source's name) (converted)

## Clc1ccc(-c2nc(Nc3ccc(-c4nc5ccccc5[nH]4)cc3)nc(N3CCOCC3)n2)cc1
A549 [1]; read-out: GI50
  GI50: 0.666 µM
A549 [1]; [17]
  CC50: 5.54 µM
A549 [1]; read-out: TGI
  TGI: 2.13 µM
A549 [1]; read-out: pGI50 (converted)
  GI50: 0.661 µM
A549 [1]; [18]
  CC50: 5.5 µM
A549 [1]; read-out: pTGI (converted)
  TGI: 2.14 µM
EKVX; read-out: GI50
  GI50: 1.14 µM
EKVX; read-out: TGI
  TGI: 2.63 µM
EKVX; read-out: pGI50 (converted)
  GI50: 1.15 µM
EKVX; read-out: pTGI (converted)
  TGI: 2.63 µM
NCI-H23; read-out: GI50
  GI50: 1.7 µM
NCI-H23; read-out: TGI
  TGI: 3.66 µM
NCI-H23; read-out: pGI50 (converted)
  GI50: 1.7 µM
NCI-H23; read-out: pTGI (converted)
  TGI: 3.63 µM
SN12C [2]; read-out: GI50
  GI50: 0.851 µM
SN12C [2]; read-out: TGI
  TGI: 2.39 µM
SN12C [2]; read-out: pGI50 (converted)
  GI50: 0.851 µM
SN12C [2]; read-out: pTGI (converted)
  TGI: 2.4 µM
NCI/ADR-RES [3]
  growth at 10 µM: -72%
SN12C [4]
  growth at 0.01 µM: 95%
MCF7
  growth at 0.01 µM: 92%
[5]
  growth at 10 µM: -79%
[6]
  growth at 10 µM: -47%
[7]
  growth at 100 µM: -45%
A549 [8]
  growth at 100 µM: -53%
[9]
  growth at 0.1 µM: 79%
M14
  growth at 0.1 µM: 93%
NCI/ADR-RES [10]
  growth at 100 µM: -7%
Malme-3M
  growth at 10 µM: -73.4%
MDA-MB-435
  growth at 10 µM: -86.1%
[11]
  growth at 0.1 µM: 93%
SR
  growth at 1 µM: -19%
[12]
  growth at 1 µM: -64%
[13]
  growth at 10 µM: -77%
NCI-H460
  growth at 10 µM: -73%
[14]
  growth at 10 µM: -71%
KM12
  growth at 10 µM: -81%
[15]
  growth at 10 µM: -70%
[16]
  GI50: 1.15 µM
  TGI: 2.59 µM
  CC50: 5.58 µM

## c1ccc2[nH]c(-c3ccc(Nc4nc(N5CCCCC5)nc(N5CCOCC5)n4)cc3)nc2c1
A549 [1]; read-out: GI50
  GI50: 3.27 µM
A549 [1]; [17]
  CC50: > 100 µM
A549 [1]; read-out: TGI
  TGI: 13.2 µM
A549 [1]; read-out: pGI50 (converted)
  GI50: 3.24 µM
A549 [1]; [18]
  CC50: > 100 µM
A549 [1]; read-out: pTGI (converted)
  TGI: 13.2 µM
EKVX; read-out: GI50
  GI50: 2.68 µM
EKVX; read-out: LC50
  LC50: > 100 µM
EKVX; read-out: TGI
  TGI: > 100 µM
EKVX; read-out: pGI50 (converted)
  GI50: 2.69 µM
EKVX; read-out: pLC50 (converted)
  LC50: > 100 µM
EKVX; read-out: pTGI (converted)
  TGI: > 100 µM
NCI-H23; read-out: GI50
  GI50: 3.05 µM
NCI-H23; [17]
  CC50: > 100 µM
NCI-H23; read-out: TGI
  TGI: 15.7 µM
NCI-H23; read-out: pGI50 (converted)
  GI50: 3.02 µM
NCI-H23; [18]
  CC50: > 100 µM
NCI-H23; read-out: pTGI (converted)
  TGI: 15.8 µM
SN12C [2]
  LC50 (50% lethal concentration): > 100 µM
SN12C [2]; read-out: GI50
  GI50: 5.4 µM
SN12C [2]; read-out: TGI
  TGI: 53.2 µM
SN12C [2]; read-out: pGI50 (converted)
  GI50: 5.37 µM
SN12C [2]; [18]
  CC50: > 100 µM
SN12C [2]; read-out: pTGI (converted)
  TGI: 53.7 µM
NCI/ADR-RES [3]
  growth at 10 µM: 28%
SN12C [4]
  growth at 0.01 µM: 95%
MCF7
  growth at 0.01 µM: 95%
[5]
  growth at 10 µM: -43%
[6]
  growth at 10 µM: -6%
[7]
  growth at 100 µM: -22%
A549 [8]
  growth at 100 µM: -12%
[9]
  growth at 0.1 µM: 74%
M14
  growth at 0.1 µM: 95%
NCI/ADR-RES [10]
  growth at 100 µM: -10%
Malme-3M
  growth at 10 µM: -50.2%
MDA-MB-435
  growth at 10 µM: -27.3%
[11]
  growth at 0.1 µM: 95%
SR
  growth at 1 µM: 44%
[12]
  growth at 1 µM: 89%
[13]
  growth at 10 µM: -52%
NCI-H460
  growth at 10 µM: -26%
[14]
  growth at 10 µM: -63%
KM12
  growth at 10 µM: -2%
[15]
  growth at 10 µM: 13%
[16]
  GI50: 2.85 µM
  TGI: 9.66 µM
  CC50: 9.54 µM
